Legend:
Assay type in all cases: cell-based
HCT-15 cells = assay: CCK-8 anti-proliferation assay, HCT-15; conditions: Homo sapiens, HCT-15, 72 h, read-out: IC50 HCT-15, HCT-15 cells, 72 h, CCK-8
Outline: (§1)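 HCT-116 and HCT-15 were grown in McCoy's 5A, and NCM-460 in RPMI 1640, each with 10% FBS and 1% penicillin-streptomycin at 37 °C, 5% CO2. Cells were seeded at 4 × 10^3 per well overnight, then exposed to graded concentrations of test compound for 72 h. Medium was replaced with fresh medium containing 10% CCK-8; A450 was read after 1 h at 37 °C. […] At least three independent experiments.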

HT-29 cells = assay: CCK-8 anti-proliferation assay, HT-29; conditions: Homo sapiens, HT-29, 72 h, read-out: IC50 HT-29, HT-29 cells, 72 h, CCK-8
HCT-116 cells = assay: CCK-8 anti-proliferation assay, HCT-116; conditions: Homo sapiens, HCT-116, 72 h, read-out: IC50 HCT-116, HCT-116 cells, 72 h, CCK-8
Outline: as §1

NCM-460 cells = assay: CCK-8 cytotoxicity, normal colon cell line NCM-460; conditions: Homo sapiens, NCM460, 72 h, read-out: IC50 NCM-460, normal human colon cell line NCM-460, 72 h, CCK-8
Outline: as §1

IC50 (HCT-15 cells) [µM]	IC50 (HT-29 cells) [µM]	IC50 (HCT-116 cells) [µM]	Compound	IC50 (NCM-460 cells) [µM]
13.3 ± 2.01	3.63 ± 0.611	1.38 ± 0.21	O=c1[nH]cc(F)c(=O)[nH]1 [5-FU, 5-fluorouracil, reference compound]	3.94 ± 1.41
–	45.9 ± 11.1	–	CC1(C)C[C@H]2[C@H]1CC[C@]1(C)CCC[C@@]2(n2cc(C(=O)NCCN)nn2)C1 [NC-14]	–
11.7 ± 0.85	4.02 ± 0.14	17.9 ± 1.01	CC1(C)C[C@H]2[C@H]1CC[C@]1(C)CCC[C@@]2(n2cc(C(=O)N3CCNCC3)nn2)C1 [NC-16]	26.1 ± 3.1
14.9 ± 0.98	3.17 ± 0.24	14.7 ± 1.79	CC1(C)C[C@H]2[C@H]1CC[C@]1(C)CCC[C@@]2(n2cc(C(=O)NC3CCNCC3)nn2)C1 [NC-18]	18.6 ± 4.58

Reference: paper PMC12699372 (RSC Advances, 2025)
